{"data": "Published values pooled from the literature", "target": "Protein-tyrosine kinase 2-beta (PTK2B, Homo sapiens, UniProt Q14289)", "note": "Lines come from different studies, so protocols differ."}
{"SMILES": "Cn1cc(-c2cc(F)cc(N3CCn4c(cc5c4CCCC5)C3=O)c2CO)cc(Nc2ccc(N3CCN(C4COC4)CC3)cn2)c1=O", "test": "enzyme activity, inhibitor", "conditions": "0.1 µM", "endpoint": "inhibition", "value": "6%"}
{"SMILES": "COc1ncccc1-c1cnn2ccc(N3CCN(C(=O)OC(C)C)CC3)nc12", "test": "binding, competition with immobilised ligand", "conditions": "1 µM", "endpoint": "remaining binding", "value": "100%"}
{"SMILES": "Cc1nn(C)cc1-c1nc2c(N3CCN(Cc4ccc(Cl)cc4)CC3)c(Cl)cnc2[nH]1", "test": "binding, competition with immobilised ligand", "conditions": "1 µM", "endpoint": "remaining binding", "value": "100%"}
{"SMILES": "Cn1cncc1[C@@](O)(COc1ccc(C#N)cc1-c1ccc(OC(F)(F)F)cc1)c1ccc(C#N)cc1", "test": "cell-free assay, competition with immobilised ligand", "conditions": "1 µM", "endpoint": "remaining binding", "value": "100%"}
{"SMILES": "O=c1[nH]c2ccccc2n1C1CCN(Cc2ccc(-c3[nH]c4cc5ncnc5cc4nc3-c3ccccc3)cc2)CC1", "test": "enzyme activity", "conditions": "0.5 µM", "endpoint": "remaining activity", "value": "105%"}
{"SMILES": "N#CC1(c2ccccn2)CCN(Cc2cc(C(=O)O)c(=O)n3ccccc23)CC1", "test": "cell-free assay, competition with immobilised ligand", "conditions": "1 µM", "endpoint": "remaining binding", "value": "100%"}
{"SMILES": "Cn1cc(-c2cccc(N3CCc4c(sc5c4CC(C)(C)C5)C3=O)c2CO)cc(Nc2ccncn2)c1=O", "test": "enzyme activity, inhibitor", "conditions": "1 µM", "endpoint": "inhibition", "value": "2%"}
{"SMILES": "Nc1ncc(-c2nc(N3CCOCC3)nc(N3CCOCC3)n2)c(C(F)F)n1", "test": "binding, competition with immobilised ligand", "conditions": "10 µM", "endpoint": "remaining binding", "value": "70%"}
